Most compounds without a hit are left out; they make up all but 29% or so of the library.
CYP2C9 activ: increases human cytochrome P450 2C9 activity. P11712. recombinant CYP2C9, luciferin-H conversion, luminescence; stronger effect = higher value; factor 1 = untreated enzyme, 0 = blocked. activation factor at 5 µM. hit rate 1.4% among 96,000. AID 1024;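 active = activation factor of 2 or more for CYP2C9 at a 5 µM dose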
CYP2C19 activ: increases human CYP2C19 enzyme activity; P33261; activation factor at 5 µM; recombinant CYP2C19, luciferin-H EGE luminescence; stronger effect = higher value; 0 = fully inhibited enzyme, 1 = untreated enzyme; 96,000 tested, under 10 active;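 active = activation factor of at least 2 at 5 µM in the primary screen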
Target sequence (P33261 whole entry, looked up): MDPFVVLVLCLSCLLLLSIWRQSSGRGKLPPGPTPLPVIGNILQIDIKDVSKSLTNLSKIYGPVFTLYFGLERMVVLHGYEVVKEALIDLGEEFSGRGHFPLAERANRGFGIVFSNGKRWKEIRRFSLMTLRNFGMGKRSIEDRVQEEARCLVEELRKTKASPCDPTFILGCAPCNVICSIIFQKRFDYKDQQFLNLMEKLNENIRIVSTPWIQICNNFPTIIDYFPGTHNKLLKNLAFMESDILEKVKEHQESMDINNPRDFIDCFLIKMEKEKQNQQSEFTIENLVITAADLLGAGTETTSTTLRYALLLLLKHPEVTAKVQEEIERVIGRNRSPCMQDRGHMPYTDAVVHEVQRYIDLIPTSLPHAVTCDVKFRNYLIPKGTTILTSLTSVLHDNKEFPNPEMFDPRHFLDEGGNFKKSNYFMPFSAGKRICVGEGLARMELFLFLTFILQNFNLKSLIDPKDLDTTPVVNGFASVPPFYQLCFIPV
E coli WT exp: E. coli BW25113 growth inhibition, expanded screen. growth inhibition, % at 100 µM. OD600 absorbance. AID 710. hit rate 0.15% among 98,000;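 active = growth inhibition above about 50% at one test dose, limit read from the data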;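 note: growth measured after 20 h incubation at 37 °C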
Ecoli tolC: E. coli tolC mutant growth inhibition; E. coli BW25113 tolC mutant growth, OD615; growth inhibition, % at 10 µM (by protocol); hit rate 2.2% among 65,000; AID 573;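 active = growth inhibition at or above a cutoff equal to the mean over every tested compound plus 3 SD, cut at about 60% in these data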;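 note: growth measured after 20 h incubation at 37 °C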
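Test system: E. coli BW25113 ΔtolC::kan bacteria | Medium: Kanamycin-containing LB broth (50 µg/mL) | Dosing: One dose of 10 µM final | Times: 20 h incubation with compound, 37 °C | Detection: Optical density read at 615 nm | Read-out basis: Percent growth inhibition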
CYP2C9 inhib: human CYP2C9 inhibition; inhibition, % at 5 µM; hit rate 20% among 96,000; CYP2C9 Supersomes, luciferin-H conversion, luminescence;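 active = blocking of liver enzyme CYP2C9 beyond about 50% at 5 µM, limit read from the data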
CYP2C19 inh: blocks human cytochrome P450 2C19; P33261; CYP2C19 Supersomes, luciferin-H EGE luminescence, 30 min; inhibition, % at 5 µM; hit rate 21% among 96,000;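 active = CYP2C19 inhibition above a set limit at 5 µM in the primary screen, cut at about 50% in these data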
Each line names hits and unclear results; the compound was inactive in the other large screens.

COc1cccc(C(=O)Nc2ccc(C)cc2)c1	none
COc1ccccc1-n1c(=O)[nH]c2c(C(N)=O)nc(-c3cccnc3)nc21	none (no result: CYP2C9 activ, CYP2C19 activ, E coli WT exp, CYP2C9 inhib, CYP2C19 inh)
CCCCN(C)/C=N/c1c(C#N)cnn1-c1ccc(C)cc1	CYP2C9 inhib 60 (no result: Ecoli tolC)
C/C(CC(=O)Nc1cc(Cl)ccc1Cl)=N\NC(N)=S	none (no result: Ecoli tolC)
Cc1c(C(=O)Nc2ccncc2)sc2nc(-c3ccc(F)cc3)cn12	CYP2C9 inhib 74
Cn1c(=O)oc2cc(S(=O)(=O)NCCC(=O)NCCc3ccc(Cl)cc3)ccc21	none
CC(=O)c1ccc(NC(=O)CSc2nnc(-c3ccoc3C)n2Cc2ccccc2)cc1	none
O=C(Nc1ccccc1Cl)C1CCCN(S(=O)(=O)c2ccc(F)cc2)C1 (stereo not drawn)	CYP2C19 inh 71.3 (no result: Ecoli tolC)
COc1ccc(OC)c(N(CC(=O)Nc2cccnc2)S(=O)(=O)c2ccc(OC)c(OC)c2)c1	CYP2C9 inhib 90.1, CYP2C19 inh 88.0
CCn1c(SCC(=O)c2cc(OC)ccc2OC)nnc1C1CC1	CYP2C19 inh 93.9 (no result: E coli WT exp)
COC(=O)CSc1ccc(-c2nc3ccc(C)cc3[nH]2)cn1	none (no result: Ecoli tolC)
O=C(C1CCC1)N1CCc2cc(S(=O)(=O)NCc3ccccn3)ccc21	CYP2C9 inhib 58 (no result: Ecoli tolC)
COC(=O)c1ccc(CSc2nc3ccccc3s2)o1	CYP2C19 inh 95
O=C(c1ccccc1)c1nc[nH]c1C(=O)Nc1ccccc1	none
CC(C)(C)c1ccc(C(=O)Nc2nonc2-c2nc3ccccc3[nH]2)cc1	none
Cc1ccc(S(=O)(=O)c2c(N)n(Cc3ccco3)c3nc4ccccc4nc23)cc1	CYP2C9 inhib 69
CCC(=O)c1ccc(N2CCN(C(=O)Cc3ccccc3)CC2)c(F)c1	CYP2C9 inhib 95, CYP2C19 inh 78
Cn1c(-c2ccccc2)cc2c3no[n+]([O-])c3ccc21	Ecoli tolC 95, CYP2C19 inh 80
COc1ccc(-c2cn3c(C)c(C(=O)Nc4cccc(NC(C)=O)c4)sc3n2)cc1	CYP2C19 inh 59
O=C(CCCSc1nc2ccccc2[nH]1)Nc1nnc(-c2ccccc2)o1	CYP2C9 inhib 52
CCCNC(=O)COc1ccc(S(=O)(=O)Nc2ccc(C)cc2)cc1	CYP2C9 inhib 52, CYP2C19 inh 69 (no result: Ecoli tolC)
COc1ccc(S(=O)(=O)NC(C)C(=O)O)cc1 (stereo not drawn)	none (no result: Ecoli tolC)
COc1ccc2c(C(=O)CN3CCN(c4ccccc4)CC3)c[nH]c2c1	none (no result: Ecoli tolC)
COc1ccc(NC(=O)c2cnc3ccccn3c2=O)cc1OC	none (no result: CYP2C9 activ, CYP2C19 activ, E coli WT exp, CYP2C9 inhib, CYP2C19 inh)
Cc1ccc(-n2ccc(=O)c(-c3ccnc(SCc4cccc(Cl)c4)n3)n2)cc1	CYP2C9 inhib 56 (no result: Ecoli tolC)
CCn1nnnc1SCC(=O)c1cc(OC)ccc1OC	CYP2C19 inh 93.1
CC(Sc1ccccn1)C(=O)Nc1ccccc1 (stereo not drawn)	CYP2C19 inh 81
COc1ccc(-c2cn3c(C)c(C(=O)Nc4ccncc4)sc3n2)cc1	none
Cc1ccc(N=Cc2sc(O)c3ccccc23)cc1	none (no result: Ecoli tolC)
CCn1c(Cn2nnc(-c3ccccc3)n2)nnc1SCC(=O)Nc1ccc(N(C)C)cc1	none
COc1ccc(CN2CCSCC2)cc1C	none (no result: Ecoli tolC)
C=C(c1cccc2ccccc12)P(=O)(O)O	none
CC(CCN(C)C)OC(=O)c1ccc(C(C)c2ccccc2)o1 (stereo not drawn)	CYP2C19 inh 61
CCCc1c(O)nc(SCCN(CC)CC)n(C(=O)c2ccccc2)c1=O	none
COc1cccc(-n2c(SCC(=O)NCc3ccco3)nnc2-c2c[nH]c3ccccc23)c1	CYP2C9 inhib 59, CYP2C19 inh 66 (no result: Ecoli tolC)
COc1ccc(OC)c(-n2c(-c3ccc(S(C)(=O)=O)cc3)cc(C=O)c2C)c1	CYP2C9 inhib 66, CYP2C19 inh 60 (no result: Ecoli tolC)
CN(C(=O)c1ccc(S(=O)(=O)NC2CCCC2)cc1)C1CCCCC1	none
COC(=O)c1ccccc1NC=C1C(=O)OC2(CCCCC2)OC1=O	none
Cc1cc(/C=N/n2cnnc2)c(C)n1-c1cccc(Cl)c1	CYP2C9 inhib 95, CYP2C19 inh 99
O=C(CCS(=O)(=O)c1cccc2nsnc12)N1CCN(Cc2ccc3c(c2)OCO3)CC1	none
COCC(C)OC(=O)C(C#N)c1nc2ccccc2nc1N1CCN(Cc2ccccc2)CC1 (stereo not drawn)	CYP2C9 inhib 90, CYP2C19 inh 74
O=C(C1CCN(S(=O)(=O)N2CCC3(CC2)OCCO3)CC1)N1CCc2ccccc2C1	CYP2C19 inh 76
Cn1cccc1C(=O)NC(=O)COC(=O)C12CC3CC(CC(O)(C3)C1)C2	none (no result: Ecoli tolC)
CC(C)(C)n1nnnc1C(c1ccncc1)N(Cc1ccccc1)Cc1ccco1 (stereo not drawn)	CYP2C9 inhib 87, CYP2C19 inh 74 (no result: Ecoli tolC)
C#CC(=O)N(c1cc(OC)ccc1OC)C(C(=O)NC1CCCC1)c1cccs1 (stereo not drawn)	none (no result: Ecoli tolC)
COc1cccc(N2CC(O)Cn3c2nc2c3c(=O)n(CCCc3ccccc3)c(=O)n2C)c1 (stereo not drawn)	none
CSCCC1NC(=O)N(CC(=O)Nc2cccc3ccccc23)C1=O (stereo not drawn)	none (no result: Ecoli tolC)
COc1ccc2[nH]c(C)c(C(=O)CN3CCN(C/C=C/c4ccccc4)CC3)c2c1	CYP2C9 inhib 54 (no result: Ecoli tolC)
CCn1c(SCC(=O)N2c3ccccc3CCc3ccccc32)nc2c1c(=O)n(C)c(=O)n2C	none (no result: CYP2C9 activ, CYP2C19 activ, E coli WT exp, CYP2C9 inhib, CYP2C19 inh)
O=C(CN(CCc1ccccc1)C(=O)CNS(=O)(=O)c1ccccc1)NCc1ccco1	none
COc1ccccc1C/C(N)=N/OC(=O)c1ccc(C)c([N+](=O)[O-])c1	CYP2C9 activ 3.4 (no result: Ecoli tolC)
O=C1CC(c2ccc(F)cc2)CC(O)=C1C1NCCc2ccccc21 (stereo not drawn)	none (no result: Ecoli tolC)
CC1CCCC(NC(=O)CCCn2c(=O)[nH]c3cc(Cl)ccc3c2=O)C1C (stereo not drawn)	none (no result: Ecoli tolC)
COc1ccc(OC)c(C2/C(=C(\O)c3ccc4c(c3)OCCO4)C(=O)C(=O)N2CCCN(C)C)c1 (stereo not drawn)	none (no result: CYP2C9 activ, CYP2C19 activ, E coli WT exp, CYP2C9 inhib, CYP2C19 inh)
Cc1ccc2[nH]c3c(c2c1)CN(C(=O)CN1CCN(c2ccccc2F)CC1)CC3	CYP2C9 inhib 53
Cc1nnc(OC(C)C)c2nn(-c3ccccc3F)c(C)c12	CYP2C9 inhib 89, CYP2C19 inh 51 (no result: Ecoli tolC)
CCOC(=O)c1ccc(N(CC(=O)NC2CCCC2)C(=O)CNC(=O)c2ccco2)cc1	none
Cc1ccc(CNC(=O)CSc2nc3ccccc3c3nc(C)nn23)cc1	CYP2C9 activ 2 (no result: Ecoli tolC)
COC(=O)c1sc2nc[nH]c(=O)c2c1C	none (no result: Ecoli tolC)
C=CCNc1nc(-c2ccccc2)nc(-n2ccnc2)n1	none
CCC(O)c1cc2c(cc1NC(=O)c1ccc(C)cc1)OCCO2 (stereo not drawn)	CYP2C9 inhib 76, CYP2C19 inh 64
O=C(NC1CCCCCC1)c1c(O)c2ccccc2[nH]c1=O	none
O=C(c1ccc(CN2CCOCC2)cc1)N1CCC(Cc2ccccc2)CC1	CYP2C9 inhib 71, CYP2C19 inh 66

Screening data deposited in PubChem BioAssay by several laboratories.
